Hits are enriched below; roughly 4.6% of the tested compounds scored in any of these assays.
GPR7 antag: human neuropeptides B/W receptor 1 antagonism. GPR7-expressing cells, fluorescence antagonist assay. inhibition, % at 4.4 µM. hit rate 1.1% among 290,000. AID 1861; in the data active = inhibition above about 16%, passing the limit was not always enough;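 note: cells stimulated with the agonist NPW; 0% = agonist with vehicle and 100% = vehicle without agonist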
OX1R antag-1: antagonists of human orexin 1 receptor (OX1R). O43613. OX1R-expressing cells, FRET antagonist read-out. inhibition, % at 6.6 µM. hit rate 1.8% among 330,000. AID 485270; in the data active = inhibition mostly above about 38%, no sharp cut-off; inactive = mostly below about 40%;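 note: 0% = agonist challenge alone and 100% = reference antagonist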
Target sequence (O43613 whole entry, looked up): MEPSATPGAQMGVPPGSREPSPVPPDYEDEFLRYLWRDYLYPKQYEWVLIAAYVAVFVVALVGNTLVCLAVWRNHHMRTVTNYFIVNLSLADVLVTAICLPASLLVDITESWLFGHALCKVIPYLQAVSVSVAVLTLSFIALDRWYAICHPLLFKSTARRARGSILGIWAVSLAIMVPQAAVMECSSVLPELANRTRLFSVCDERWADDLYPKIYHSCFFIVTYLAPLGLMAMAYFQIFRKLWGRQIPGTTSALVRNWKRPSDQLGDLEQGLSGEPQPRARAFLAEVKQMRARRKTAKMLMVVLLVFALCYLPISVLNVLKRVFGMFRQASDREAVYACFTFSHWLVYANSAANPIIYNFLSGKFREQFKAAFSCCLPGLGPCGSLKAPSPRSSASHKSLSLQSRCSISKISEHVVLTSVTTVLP
TAAR1 agonist: agonists of human TAAR1 | Q96RJ0 | CHO RD-HGA16 TAAR1, Fluo-8 calcium fluorescence; vehicle wells 0%, saturating PEA agonist 100% | activation, % at 3 µM | hit rate 0.99% among 360,000;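 active = activation above the mean activation of all test compounds in the run plus 3 SD, cut at about 38% in these data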
Target sequence (Q96RJ0 whole entry, looked up): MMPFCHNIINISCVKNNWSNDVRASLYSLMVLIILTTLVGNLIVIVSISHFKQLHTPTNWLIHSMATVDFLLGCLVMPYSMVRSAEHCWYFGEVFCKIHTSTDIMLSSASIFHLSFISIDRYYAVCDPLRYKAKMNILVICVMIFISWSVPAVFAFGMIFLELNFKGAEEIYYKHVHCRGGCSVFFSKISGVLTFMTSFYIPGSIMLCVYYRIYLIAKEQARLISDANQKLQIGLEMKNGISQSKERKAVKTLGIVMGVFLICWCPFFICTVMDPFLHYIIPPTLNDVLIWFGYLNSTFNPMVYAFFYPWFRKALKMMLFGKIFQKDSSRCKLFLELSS
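test system = CHO RD-HGA16 cells carrying human TAAR1 plus Gα16 | schedule = 17-24 h seeding, 75 min 37 °C dye, 30 min RT | compound dosing = 3 µM single concentration | control set = DMSO and PEA EC100 | replicates = n 1 | signal = Fluo-8 fluorescence, 5 s baseline then 140 s kinetic read | measure = percent activation vs PEA EC100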
OX1R antag-2: antagonists of human orexin 1 receptor; O43613; CHO/OX1R cells, Fluo-8 calcium fluorescence, orexin A; inhibition, % at 5 µM; hit rate 0.43% among 330,000;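 active = inhibition above its plate's threshold, mean inhibition of all tested compounds on the plate plus 3 SD, cut at about 37% in these data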;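 note: 0% = orexin A challenge wells and 100% = SB-334867-A antagonist wells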
CHO parental Ca: signal in parental CHO cells, OX1R antagonist counter-screen | parental CHO-K1, ATP-induced calcium, Fluo-8 fluorescence | inhibition, % at 5.6 µM | hit rate 0.63% among 330,000;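 active = inhibition above that plate's mean sample inhibition plus 3 SD, cut at about 26% in these data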;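 note: 0% = ATP-challenged DMSO wells and 100% = DMSO wells without ATP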
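Test system: untransfected parental CHO cell line; also added: ATP stimulus; dosing: 5.6 µM, single dose; signal: calcium-sensitive Fluo-8 fluorescence; measure: percent inhibition of ATP-evoked calcium rise, normalized to controls; benchmarks: low control ATP plus DMSO, high control DMSO only; replication: one well per compound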
TAAR1 antagonist: human TAAR1 antagonism; inhibition, % at 3 µM; AID 624466; hit rate 1.5% among 360,000; Q96RJ0; CHO RD-HGA16 TAAR1, Fluo-8 calcium fluorescence, antagonist;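 active = inhibition above a per-plate cutoff, the mean inhibition of test compounds on that plate plus 3 SD, cut at about 49% in these data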;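 note: 0% = DMSO plus EC80 beta-PEA response and 100% = DMSO alone without agonist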
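System: RD-HGA16 CHO cells with stable hTAAR1 and Gα16 | Probe or stimulus: EC80 β-phenethylamine stimulus | Dosing: 3 µM, single point | Times: Dye loading 75 min at 37 °C, then 30 min room temperature | Measured by: Fluo-8 calcium-sensitive fluorescence | Read-out basis: % inhibition of agonist calcium response | Replicates: n of 1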
GPR7 antag cf: confirmation of human GPR7 antagonists | shares compounds with GPR7 antag | GPR7-expressing cells, calcium fluorescence antagonist mode | inhibition, % at 4.4 µM | hit rate 52% among 2,400 | AID 1952; in the data active = inhibition above about 24%;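 note: stimulated with the GPR7 agonist NPW; 0% = agonist plus vehicle and 100% = vehicle alone without agonist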
MCHR1 antagonist: antagonizes human MCHR1, a GPR7 antagonist counter-screen; shares compounds with GPR7 antag; MCHR1-expressing cells, fluorescence antagonist assay; inhibition, % at 4.4 µM; hit rate 62% among 2,400; AID 2148; in the data active = inhibition above about 22%;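 note: 0% = vehicle with agonist and 100% = vehicle without agonist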
An asterisk follows results filed as active; . = not tested or not shown.

SMILES	GPR7 antag	OX1R antag-1	TAAR1 agonist	OX1R antag-2	CHO parental Ca	TAAR1 antagonist	GPR7 antag cf	MCHR1 antagonist
O=C(/C=C(\Nc1ccc(F)cc1)c1ccccc1)c1ccccc1	.	.	-1.1	.	.	18.6	.	.
CC(=O)Oc1ccc(NC(=O)Cc2ccccc2)cc1	4.6	3.2	1.3	-19.8	4.2	1.7	.	.
O=C(Nc1ccc(Cl)c(Cl)c1)Nc1ccon1	35.2*	-1.2	23.1	11.4	13.0	14.1	34.8*	65.1*
COc1ccccc1Cn1c(CCCO)nc2ccccc21	9.8	10.7	14.7	-13.8	-13.5	-1.7	-1.4	-1.1
O=c1[nH]c(CN2CCc3ccccc3C2)nc2ccccc12	-2.2	31.3	6.7	35.7	-38.4	-0.4	.	.
CCOc1cc(C(=O)N/N=C/c2ccoc2)cc(OCC)c1OCC	2.9	.	-1.4	.	.	-0.8	.	.
O=C(O)Cc1ccc(NS(=O)(=O)c2ccc3c(c2)OCCO3)cc1	.	.	1.1	.	.	-16.0	.	.
CC(C)C1N(C(=O)CN2CCCCC2)CCN1S(=O)(=O)c1ccccc1 (configuration not stated)	26.6*	16.6	5.0	-5.9	0.2	4.1	-8.9	-1.7
COc1cccc(N=Cc2c(O)c3ccccc3oc2=O)c1	28.5*	8.0	1.3	-30.0	-14.4	16.8	-3.9	30.6*
COc1ccc(C(=O)OCC(=O)Nc2nnc(-c3ccccc3)o2)cc1	32.4*	52.0*	1.1	-11.8	-12.0	-27.1	-2.7	-11.8
O=C(NCc1ccc(F)cc1)OC1CC2CC1[C@H]1CCCCN1C2=O (some centres not stated)	.	.	1.7	.	.	-10.3	.	.
CC(C)NC(=O)c1cnc(N2CCN(c3ccccn3)CC2)c2ccccc12	-6.6	1.2	15.1	-25.6	-7.6	30.9	.	.
COc1cccc(CNC(=O)[C@H]2CCCN2C(=O)[C@H]2CCCN2)c1	.	.	2.8	.	.	-15.5	.	.
CCOc1cc(/C=C2\SC(=S)N(NS(=O)(=O)c3ccccc3)C2=O)ccc1O	-10.2	29.2	8.2	-6.9	-0.8	20.5	.	.
O=C(c1cnccn1)N(Cc1cccs1)C1(C(=O)NC2CCCC2)CCCCC1	26.3*	16.6	1.0	-14.9	-7.2	-1.6	37.2*	21.2
CC1CCCCC1NC(=O)c1cc(Cl)nc2ccccc12 (configuration not stated)	.	.	-0.4	.	.	1.9	.	.
O=S(=O)(c1ccccc1)N1CCN(S(=O)(=O)c2ccccc2)c2ccccc21	.	.	0.2	.	.	16.6	.	.
Cc1cc(NC(=O)c2ccc(Br)c([N+](=O)[O-])c2)no1	21.8*	55.6	8.6	5.5	16.0	-2.0	-0.1	4.2
CCOC(=O)c1c(-c2ccc(C)o2)csc1NC(=O)CN1CCOCC1	-20.0	26.5	13.6	-15.3	4.9	19.5	.	.
CC1=NN(C(N)=S)C(=O)C1N=Nc1ccc(O)cc1 (configuration not stated)	-0.3	.	1.9	.	.	4.6	.	.
CC(C)(C)c1cc(Cl)ccc1OCCOCCN1CCCC1	24.3*	-2.3	17.3	-1.1	-6.1	9.8	35.2*	41.5*
Cc1c(Cc2c(Cl)cccc2Cl)c(=O)ccn1C(C)c1ccccc1 (configuration not stated)	35.2*	.	23.5	.	.	12.4	27.4*	25.3*
CCC[C@@H](CNC)NC[C@H](Cc1ccccc1)NCCCCc1ccccc1	41.1*	1.2	4.7	-13.2	-8.5	14.8	51.0*	71.3*
O=S1(=O)c2cc(Cl)ccc2N2CC[C@H](C2)N1Cc1ccc(Cl)c(Cl)c1	.	.	2.0	.	.	1.6	.	.
CCCc1cnc(NCCNCC(O)COc2ccc(Cl)c(Cl)c2)nc1 (configuration not stated)	22.5*	-1.7	21.8	-26.8	4.4	-16.3	31.4*	51.8*
SMILES	GPR7 antag	OX1R antag-1	TAAR1 agonist	OX1R antag-2	CHO parental Ca	TAAR1 antagonist	GPR7 antag cf	MCHR1 antagonist
Clc1ccc(-c2noc(CSc3nnc(Cc4cccs4)n3-c3ccccc3)n2)cc1	28.3*	27.8	2.1	-34.0	1.2	12.3	0.8	42.1*
O=C(CCC(=O)N1CCSc2ccccc21)Nc1cccc(F)c1	-1.4	-0.8	6.6	-12.3	-0.8	6.0	.	.
CCOC(=O)c1[nH]c(CN2CCN(c3ccc(OC)cc3)CC2)c(C(=O)OCC)c1C	24.8*	1.4	50.8*	-12.6	-11.6	7.5	22.9	38.9*
Cc1ccc2nc3c(cc(C(=O)NC4CCCC4)c(=N)n3C3CCCCC3)c(=O)n2c1	0.8	21.4	0.3	-0.4	-8.9	-20.1	.	.
CN1CCCC(CN2c3ccccc3Sc3ccccc32)C1 (configuration not stated)	35.2*	23.9	18.2	0.7	7.8	3.9	51.1*	33.9*
Cc1ccc(S(=O)(=O)NCc2ccc(C(=O)NCc3cccnc3)cc2)cc1	22.7*	14.7	.	-18.2	-14.1	.	-4.0	0.1
CCCCCOc1ccc(Cn2ccnc2)cc1[N+](=O)[O-]	21.1*	10.5	1.2	-22.3	-7.7	16.0	37.0*	48.2*
COC(=O)C1CCN(C(=O)COC(=O)CNS(=O)(=O)c2ccc(SC)c([N+](=O)[O-])c2)CC1	.	48.7	-0.4	-23.9	-5.2	-10.7	.	.
Cc1ccccc1N1CC(C(=O)Nc2nnc(SCCN3CCOCC3)s2)CC1=O (configuration not stated)	1.1	12.2	-0.9	-20.9	-10.9	14.7	.	.
COc1ccc(S(=O)(=O)N2CCOC23CCN(S(=O)(=O)c2ccc(Cl)cc2)CC3)cc1	.	16.0	2.4	-29.6	-14.7	6.7	.	.
Cc1nc([N+](=O)[O-])cn1CC(=O)c1ccccc1	-19.2	21.2	0.9	-6.1	2.3	-12.6	.	.
C(=N/n1c2ccccc2c2ccccc21)/c1ccco1	26.3*	7.5	16.9	-19.2	-35.0	-4.7	-11.6	10.1
COc1ccc(S(=O)(=O)N2CCN=C2SCc2cccc(F)c2)cc1	26.9*	18.9	0.1	-28.4	-11.2	-9.8	27.2*	46.0*
S=c1[nH]ncn1/N=C/c1ccco1	.	.	2.0	.	.	-15.4	.	.

Screens as filed in PubChem BioAssay.
